Measurements reported in ChEMBL document CHEMBL1629475, “Synthesis of new chalcone derivatives containing a rhodanine-3-acetic acid moiety with potential anti-bacterial activity” (2010).
≈ marks a conversion by molar mass, not a printed value. Calls of active or inactive are those of the source. The rule behind the calls is not given here.

system: Streptococcus mutans; experiment: Antibacterial activity against Streptococcus mutans KCTC 3289 after 20 hrs by twofold serial dilution technique; assay type: functional; conditions: KCTC 3289, 20 h
How it was run: (§1)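 Inoculum was 10⁵ CFU/mL, and MIC was read after incubation at 37 °C for 20 h. Oxacillin and norfloxacin were the positive controls.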

SMILES	MIC
O=C(O)CN1C(=O)/C(=C\c2ccc(/C=C/C(=O)c3ccc(Cl)cc3)cc2)SC1=S	4 µg/mL (≈ 9.01 µM)
COCOc1ccc(C(=O)/C=C/c2ccc(/C=C3/SC(=S)N(CC(=O)O)C3=O)cc2)cc1	> 64 µg/mL
COc1ccc(C(=O)/C=C/c2ccc(/C=C3/SC(=S)N(CC(=O)O)C3=O)cc2)cc1	64 µg/mL (≈ 146 µM)
Cc1ccc(C(=O)/C=C/c2ccc(/C=C3/SC(=S)N(CC(=O)O)C3=O)cc2)cc1	64 µg/mL (≈ 151 µM)
O=C(O)CN1C(=O)/C(=C\c2ccc(/C=C/C(=O)c3ccc(Cl)cc3Cl)cc2)SC1=S	2 µg/mL (≈ 4.18 µM)
Cc1onc(-c2ccccc2)c1C(=O)N[C@@H]1C(=O)N2[C@@H]1SC(C)(C)[C@@H]2C(=O)O [OXACILLIN]	1 µg/mL (≈ 2.49 µM)

system: Escherichia coli; experiment: Antibacterial activity against Escherichia coli 1356 after 20 hrs by twofold serial dilution technique; assay type: functional; conditions: Escherichia coli, 1356, 20 h
How it was run: (§2)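 Inoculum was 10⁵ CFU/mL. MIC was read after 20 h at 37 °C. The MRSA and QRSA strains were multidrug-resistant clinical isolates. Oxacillin and norfloxacin served as positive controls.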

SMILES	MIC
O=C(O)CN1C(=O)/C(=C\c2ccc(/C=C/C(=O)c3ccc(Cl)cc3)cc2)SC1=S	> 64 µg/mL
COCOc1ccc(C(=O)/C=C/c2ccc(/C=C3/SC(=S)N(CC(=O)O)C3=O)cc2)cc1	> 64 µg/mL
COc1ccc(C(=O)/C=C/c2ccc(/C=C3/SC(=S)N(CC(=O)O)C3=O)cc2)cc1	> 64 µg/mL
Cc1ccc(C(=O)/C=C/c2ccc(/C=C3/SC(=S)N(CC(=O)O)C3=O)cc2)cc1	> 64 µg/mL
O=C(O)CN1C(=O)/C(=C\c2ccc(/C=C/C(=O)c3ccc(Cl)cc3Cl)cc2)SC1=S	> 64 µg/mL
Cc1onc(-c2ccccc2)c1C(=O)N[C@@H]1C(=O)N2[C@@H]1SC(C)(C)[C@@H]2C(=O)O [OXACILLIN]	> 64 µg/mL

system: Escherichia coli; experiment: Antibacterial activity against Escherichia coli 1924 at 64 ug/ml; assay type: functional, organism-based; conditions: not given

SMILES	Activity
O=C(O)CN1C(=O)/C(=C\c2ccc(/C=C/C(=O)c3ccc(Cl)cc3)cc2)SC1=S	inactive
COCOc1ccc(C(=O)/C=C/c2ccc(/C=C3/SC(=S)N(CC(=O)O)C3=O)cc2)cc1	inactive
COc1ccc(C(=O)/C=C/c2ccc(/C=C3/SC(=S)N(CC(=O)O)C3=O)cc2)cc1	inactive
Cc1ccc(C(=O)/C=C/c2ccc(/C=C3/SC(=S)N(CC(=O)O)C3=O)cc2)cc1	inactive
O=C(O)CN1C(=O)/C(=C\c2ccc(/C=C/C(=O)c3ccc(Cl)cc3Cl)cc2)SC1=S	inactive

system: Staphylococcus aureus; experiment: Antibacterial activity against Staphylococcus aureus RN 4220 after 20 hrs by twofold serial dilution technique; assay type: functional; conditions: RN 4220, 20 h; how it was run: as §2

SMILES	MIC
O=C(O)CN1C(=O)/C(=C\c2ccc(/C=C/C(=O)c3ccc(Cl)cc3)cc2)SC1=S	4 µg/mL (≈ 9.01 µM)
COCOc1ccc(C(=O)/C=C/c2ccc(/C=C3/SC(=S)N(CC(=O)O)C3=O)cc2)cc1	> 64 µg/mL
COc1ccc(C(=O)/C=C/c2ccc(/C=C3/SC(=S)N(CC(=O)O)C3=O)cc2)cc1	64 µg/mL (≈ 146 µM)
Cc1ccc(C(=O)/C=C/c2ccc(/C=C3/SC(=S)N(CC(=O)O)C3=O)cc2)cc1	64 µg/mL (≈ 151 µM)
O=C(O)CN1C(=O)/C(=C\c2ccc(/C=C/C(=O)c3ccc(Cl)cc3Cl)cc2)SC1=S	2 µg/mL (≈ 4.18 µM)
Cc1onc(-c2ccccc2)c1C(=O)N[C@@H]1C(=O)N2[C@@H]1SC(C)(C)[C@@H]2C(=O)O [OXACILLIN]	1 µg/mL (≈ 2.49 µM)

system: Staphylococcus aureus; experiment: Antibacterial activity against Staphylococcus aureus KCTC 209 after 20 hrs by twofold serial dilution technique; assay type: functional; conditions: KCTC 209, 20 h; how it was run: as §2

SMILES	MIC
O=C(O)CN1C(=O)/C(=C\c2ccc(/C=C/C(=O)c3ccc(Cl)cc3)cc2)SC1=S	4 µg/mL (≈ 9.01 µM)
COCOc1ccc(C(=O)/C=C/c2ccc(/C=C3/SC(=S)N(CC(=O)O)C3=O)cc2)cc1	> 64 µg/mL
COc1ccc(C(=O)/C=C/c2ccc(/C=C3/SC(=S)N(CC(=O)O)C3=O)cc2)cc1	64 µg/mL (≈ 146 µM)
Cc1ccc(C(=O)/C=C/c2ccc(/C=C3/SC(=S)N(CC(=O)O)C3=O)cc2)cc1	64 µg/mL (≈ 151 µM)
O=C(O)CN1C(=O)/C(=C\c2ccc(/C=C/C(=O)c3ccc(Cl)cc3Cl)cc2)SC1=S	2 µg/mL (≈ 4.18 µM)
Cc1onc(-c2ccccc2)c1C(=O)N[C@@H]1C(=O)N2[C@@H]1SC(C)(C)[C@@H]2C(=O)O [OXACILLIN]	1 µg/mL (≈ 2.49 µM)

system: Streptococcus mutans; experiment: Antibacterial activity against Streptococcus mutans KCTC 3065 after 20 hrs by twofold serial dilution technique; assay type: functional; conditions: KCTC 3065, 20 h; how it was run: as §1

SMILES	MIC
O=C(O)CN1C(=O)/C(=C\c2ccc(/C=C/C(=O)c3ccc(Cl)cc3)cc2)SC1=S	4 µg/mL (≈ 9.01 µM)
COCOc1ccc(C(=O)/C=C/c2ccc(/C=C3/SC(=S)N(CC(=O)O)C3=O)cc2)cc1	> 64 µg/mL
COc1ccc(C(=O)/C=C/c2ccc(/C=C3/SC(=S)N(CC(=O)O)C3=O)cc2)cc1	64 µg/mL (≈ 146 µM)
Cc1ccc(C(=O)/C=C/c2ccc(/C=C3/SC(=S)N(CC(=O)O)C3=O)cc2)cc1	64 µg/mL (≈ 151 µM)
O=C(O)CN1C(=O)/C(=C\c2ccc(/C=C/C(=O)c3ccc(Cl)cc3Cl)cc2)SC1=S	2 µg/mL (≈ 4.18 µM)
Cc1onc(-c2ccccc2)c1C(=O)N[C@@H]1C(=O)N2[C@@H]1SC(C)(C)[C@@H]2C(=O)O [OXACILLIN]	1 µg/mL (≈ 2.49 µM)

system: Escherichia coli; experiment: Antibacterial activity against Escherichia coli 1924 after 20 hrs by twofold serial dilution technique; assay type: functional; conditions: Escherichia coli, 1924, 20 h; how it was run: as §2

SMILES	MIC
O=C(O)CN1C(=O)/C(=C\c2ccc(/C=C/C(=O)c3ccc(Cl)cc3)cc2)SC1=S	> 64 µg/mL
COCOc1ccc(C(=O)/C=C/c2ccc(/C=C3/SC(=S)N(CC(=O)O)C3=O)cc2)cc1	> 64 µg/mL
COc1ccc(C(=O)/C=C/c2ccc(/C=C3/SC(=S)N(CC(=O)O)C3=O)cc2)cc1	> 64 µg/mL
Cc1ccc(C(=O)/C=C/c2ccc(/C=C3/SC(=S)N(CC(=O)O)C3=O)cc2)cc1	> 64 µg/mL
O=C(O)CN1C(=O)/C(=C\c2ccc(/C=C/C(=O)c3ccc(Cl)cc3Cl)cc2)SC1=S	> 64 µg/mL
Cc1onc(-c2ccccc2)c1C(=O)N[C@@H]1C(=O)N2[C@@H]1SC(C)(C)[C@@H]2C(=O)O [OXACILLIN]	> 64 µg/mL

system: Escherichia coli; experiment: Antibacterial activity against Escherichia coli 1356 at 64 ug/ml; assay type: functional, organism-based; conditions: not given

SMILES	Activity
O=C(O)CN1C(=O)/C(=C\c2ccc(/C=C/C(=O)c3ccc(Cl)cc3)cc2)SC1=S	inactive
COCOc1ccc(C(=O)/C=C/c2ccc(/C=C3/SC(=S)N(CC(=O)O)C3=O)cc2)cc1	inactive
COc1ccc(C(=O)/C=C/c2ccc(/C=C3/SC(=S)N(CC(=O)O)C3=O)cc2)cc1	inactive
Cc1ccc(C(=O)/C=C/c2ccc(/C=C3/SC(=S)N(CC(=O)O)C3=O)cc2)cc1	inactive
O=C(O)CN1C(=O)/C(=C\c2ccc(/C=C/C(=O)c3ccc(Cl)cc3Cl)cc2)SC1=S	inactive

system: Staphylococcus aureus; experiment: Antibacterial activity against Staphylococcus aureus MRSA CCARM 3506 after 20 hrs by twofold serial dilution technique; assay type: functional; conditions: MRSA CCARM 3506, 20 h; how it was run: as §2

SMILES	MIC
O=C(O)CN1C(=O)/C(=C\c2ccc(/C=C/C(=O)c3ccc(Cl)cc3)cc2)SC1=S	4 µg/mL (≈ 9.01 µM)
O=C(O)CN1C(=O)/C(=C\c2ccc(/C=C/C(=O)c3ccc(Cl)cc3Cl)cc2)SC1=S	2 µg/mL (≈ 4.18 µM)
Cc1onc(-c2ccccc2)c1C(=O)N[C@@H]1C(=O)N2[C@@H]1SC(C)(C)[C@@H]2C(=O)O [OXACILLIN]	> 64 µg/mL

system: Staphylococcus aureus; experiment: Antibacterial activity against Staphylococcus aureus QRSA CCARM 3519 after 20 hrs by twofold serial dilution technique; assay type: functional; conditions: QRSA CCARM 3519, 20 h; how it was run: as §2

SMILES	MIC
O=C(O)CN1C(=O)/C(=C\c2ccc(/C=C/C(=O)c3ccc(Cl)cc3)cc2)SC1=S	4 µg/mL (≈ 9.01 µM)
O=C(O)CN1C(=O)/C(=C\c2ccc(/C=C/C(=O)c3ccc(Cl)cc3Cl)cc2)SC1=S	2 µg/mL (≈ 4.18 µM)
Cc1onc(-c2ccccc2)c1C(=O)N[C@@H]1C(=O)N2[C@@H]1SC(C)(C)[C@@H]2C(=O)O [OXACILLIN]	1 µg/mL (≈ 2.49 µM)

system: Staphylococcus aureus; experiment: Antibacterial activity against Staphylococcus aureus QRSA CCARM 3505 after 20 hrs by twofold serial dilution technique; assay type: functional; conditions: QRSA CCARM 3505, 20 h; how it was run: as §2

SMILES	MIC
O=C(O)CN1C(=O)/C(=C\c2ccc(/C=C/C(=O)c3ccc(Cl)cc3)cc2)SC1=S	4 µg/mL (≈ 9.01 µM)
O=C(O)CN1C(=O)/C(=C\c2ccc(/C=C/C(=O)c3ccc(Cl)cc3Cl)cc2)SC1=S	2 µg/mL (≈ 4.18 µM)
Cc1onc(-c2ccccc2)c1C(=O)N[C@@H]1C(=O)N2[C@@H]1SC(C)(C)[C@@H]2C(=O)O [OXACILLIN]	1 µg/mL (≈ 2.49 µM)

system: Staphylococcus aureus; experiment: Antibacterial activity against Staphylococcus aureus KCTC 503 after 20 hrs by twofold serial dilution technique; assay type: functional; conditions: KCTC 503, 20 h; how it was run: as §2

SMILES	MIC
O=C(O)CN1C(=O)/C(=C\c2ccc(/C=C/C(=O)c3ccc(Cl)cc3)cc2)SC1=S	4 µg/mL (≈ 9.01 µM)
COCOc1ccc(C(=O)/C=C/c2ccc(/C=C3/SC(=S)N(CC(=O)O)C3=O)cc2)cc1	> 64 µg/mL
COc1ccc(C(=O)/C=C/c2ccc(/C=C3/SC(=S)N(CC(=O)O)C3=O)cc2)cc1	64 µg/mL (≈ 146 µM)
Cc1ccc(C(=O)/C=C/c2ccc(/C=C3/SC(=S)N(CC(=O)O)C3=O)cc2)cc1	64 µg/mL (≈ 151 µM)
O=C(O)CN1C(=O)/C(=C\c2ccc(/C=C/C(=O)c3ccc(Cl)cc3Cl)cc2)SC1=S	2 µg/mL (≈ 4.18 µM)
Cc1onc(-c2ccccc2)c1C(=O)N[C@@H]1C(=O)N2[C@@H]1SC(C)(C)[C@@H]2C(=O)O [OXACILLIN]	1 µg/mL (≈ 2.49 µM)

system: Staphylococcus aureus; experiment: Antibacterial activity against Staphylococcus aureus MRSA CCARM 3167 after 20 hrs by twofold serial dilution technique; assay type: functional; conditions: MRSA CCARM 3167, 20 h; how it was run: as §2

SMILES	MIC
O=C(O)CN1C(=O)/C(=C\c2ccc(/C=C/C(=O)c3ccc(Cl)cc3)cc2)SC1=S	4 µg/mL (≈ 9.01 µM)
O=C(O)CN1C(=O)/C(=C\c2ccc(/C=C/C(=O)c3ccc(Cl)cc3Cl)cc2)SC1=S	2 µg/mL (≈ 4.18 µM)
Cc1onc(-c2ccccc2)c1C(=O)N[C@@H]1C(=O)N2[C@@H]1SC(C)(C)[C@@H]2C(=O)O [OXACILLIN]	> 64 µg/mL
